In series [1] the test system is MCF7. Description: Drug uptake in human MCF7 cells assessed as increase in fluorescently labeled cells at 10 '-5 mol/L after 30 mins by FACS analysis relative to untreated control. The format is ADME, cell-based. The conditions noted are these: mcf7, 0.5 h, 10 µM. A digest of the protocol:
(§1)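 Cells grown to 80% confluence, trypsinized, seeded at 10^6 per well and cultured 24 h. They were then exposed to FITC-peptide at 10−5 mol/L in serum-free medium for 30 min at 37 °C, washed, and trypsinized to strip surface-bound peptide. Read by flow cytometry as percent cells above the autofluorescence cutoff of untreated cells. Repeated 2−3 times.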

The subject of series [2] is MDA-MB-231. The series can be described thus: Drug uptake in human MDA-MB-231 cells assessed as increase in fluorescently labeled cells at 10 '-5 mol/L after 30 mins by FACS analysis relative to untreated control. The conditions noted are these: mda-mb-231, 0.5 h, 10 µM. The format is ADME, cell-based. A digest of the protocol: as §1
(In general: A flow cytometer gives signals particle by particle.)

Series [3] relates to MDA-MB-435. Description: Drug uptake in human MDA-MB-435 cells assessed as increase in fluorescently labeled cells at 10 '-5 mol/L after 30 mins by FACS analysis relative to untreated control. In kind it is ADME, cell-based. The conditions noted are these: mda-mb-435, 0.5 h, 10 µM. A digest of the protocol: as §1
Series [4] relates to Liver. Description: Proteolytic stability in CD1 mouse liver homogenate up to 48 hrs by RP-HPLC analysis. In kind it is ADME, tissue-based. The conditions noted are these: tissue homogenate. A digest of the protocol: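 Homogenate prepared from male CD-1 mouse liver in ice-cold HEPES pH 7.4, centrifuged, and its protein set by BCA. Peptide stock (1 mM in 5% ACN/water) diluted into homogenate plus RPMI pH 7.4 (2.94 mg protein total), shaken at 37 °C up to 48 h. Timed aliquots analyzed by RP-HPLC.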

For series [5], the system named is MCF7. The series can be described thus: Drug uptake in human MCF7 cells assessed as increase in fluorescently labeled cells at 10 '-5 mol/L after 30 mins by FACS analysis relative to WNleEAAYQRFL peptide. The conditions noted are these: mcf7, 0.5 h, 10 µM. The format is ADME, cell-based. A digest of the protocol:
(§2)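 Cells grown to 80% confluence, trypsinized, seeded at 10^6 per well for 24 h at 37 °C, then exposed to FITC-labeled peptides at 10−5 mol/L in serum-free medium for 30 min at 37 °C. Washed three times with PBS, trypsinized to strip surface-bound peptide, analyzed by flow cytometry. Untreated-cell autofluorescence set the cutoff for labeled cells. Repeated 2−3 times.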

The next series relates to MCF-10A. Description: Drug uptake by human MCF10A cells assessed as increase in fluorescently labeled cells after 30 mins by FACS analysis relative to untreated control. In kind it is ADME, cell-based. The conditions noted are these: 0.5 h. Put shortly: as §2
The subject of series [6] is MDA-MB-435. Description: Drug uptake in human MDA-MB-435 cells assessed as increase in fluorescently labeled cells at 10 '-5 mol/L after 30 mins by FACS analysis relative to WNleEAAYQRFL peptide. In kind it is ADME, cell-based. The conditions noted are these: mda-mb-435, 0.5 h, 10 µM. Put shortly:
as §2

Series [7] in a line: Cytotoxicity against human MDA-MB-435 cells assessed as cell viability up to 100 uM by MTT assay. The format is cell-based. The conditions noted are these: read-out: Activity. A digest of the protocol: (§3)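 MDA-MB-435 cells seeded at 1 × 10^4 cells/well in serum-free RPMI with antibiotics, 37 °C, 5% CO2; after 24 h, peptides (1−100 μM, made up in sterile water) added for 48 h; doxorubicin positive control, untreated negative control. MTT (5 mg/mL medium) 3.5 h, formazan dissolved in DMSO, A570 with 650 nm reference. Viability = absorbance treated/untreated; triplicate, mean.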
Background: Tetrazolium dyes change colour on reduction, which living cells bring about.

Series [8] deals with MDA-MB-435. The series can be described thus: Drug uptake in human MDA-MB-435 cells assessed as internalization at 10 '-5 mol/L after 30 mins by fluorescence microscopy. The format is ADME, cell-based. The conditions noted are these: mda-mb-435, 0.5 h, 10 µM. A digest of the protocol:
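MDA-MB-435 cells (50 000) grown on coverslips for 24 h at 37 °C, then given FITC-labeled peptide at 10−5 mol/L in serum-free medium for 30 min at 37 °C. Washed, fixed on ice with 2% formaldehyde for 20 min, nuclei stained with DAPI. Imaged by fluorescence microscopy at 20×; internalization confirmed by confocal optical sectioning, 40× oil lens, 1.64 μm steps.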

The subject of series [9] is Serum. The series can be described thus: Proteolytic stability in human serum assessed as compound degradation from 0.5 to 24 hrs by RP-HPLC analysis. In kind it is ADME, cell-free. Put shortly:
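25% human serum in RPMI, equilibrated at 37 °C, with peptide added from a 1 mM aqueous stock. Aliquots taken at 0, 0.5, 1, 5 and 24 h, proteins precipitated with methanol at 4 °C and spun down. Supernatant run on C18 RP-HPLC with a 12−100% IPA/water gradient, detection at 214 nm. Peaks quantified by area; identity checked by MALDI-TOF.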

Series [10] has as its system HUVEC. The series can be described thus: Drug uptake in human HUVEC cells assessed as increase in fluorescently labeled cells after 30 mins by FACS analysis relative to untreated control. The format is ADME, cell-based. The conditions noted are these: 0.5 h. Put shortly:
as §2

Series [11] has as its system HUVEC. Description: Drug uptake in human HUVEC cells at 10 '-5 mol/L after 30 mins by confocal microscopy. In kind it is ADME, cell-based. The conditions noted are these: 0.5 h, 10 µM. A digest of the protocol: (§4)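 MDA-MB-435 or HUVEC cells (50,000) grown on coverslips for 24 h at 37 °C, then exposed to FITC-labelled peptide at 10−5 mol/L in serum-free medium for 30 min at 37 °C. Cells washed, fixed on ice in 2% formaldehyde for 20 min, nuclei stained with DAPI. Imaged by fluorescence microscopy (20×); the same samples were taken to confocal optical sectioning (40× oil) to confirm internalization.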

The species named for another series is Homo sapiens. Description: Binding affinity to human MDA-MB-435 cell membrane at 10 '-5 mol/L after 30 mins by fluorescence microscopy. A digest of the protocol:
as §4

Series [12] has as its system MDA-MB-435. The series can be described thus: Drug uptake in human MDA-MB-435 cells at 10 '-5 mol/L after 30 mins by confocal microscopy. The format is ADME, cell-based. The conditions noted are these: mda-mb-435, 0.5 h, 10 µM. A digest of the protocol:
as §4

Series [13] deals with MDA-MB-231. Description: Drug uptake in human MDA-MB-231 cells assessed as increase in fluorescently labeled cells at 10 '-5 mol/L after 30 mins by FACS analysis relative to WNleEAAYQRFL peptide. The format is ADME, cell-based. The conditions noted are these: mda-mb-231, 0.5 h, 10 µM. A digest of the protocol:
as §2

Series [14] deals with MDA-MB-435. Description: Binding affinity to human MDA-MB-435 cells assessed as decrease in fluorescence after 30 mins by FACS analysis in the presence of unlabelled compound. The format is functional, cell-based. A digest of the protocol:
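Competition assay by flow cytometry in MDA-MB-435 cells. FITC-labelled peptide at 10−5 mol/L was co-incubated with a 50-fold excess of the same unlabelled peptide for 30 min at 37 °C. Cells washed with ice-cold PBS, then FACS as in the uptake assay. Repeated 2−3 times.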

In series [15] the test system is MDA-MB-435. Description: Growth inhibition of human MDA-MB-435 cells at 15 uM by MTT assay. The format is functional, cell-based. Put shortly: as §3
Series [16] concerns Serum. Description: Proteolytic stability in human serum assessed as compound degradation after 30 mins by RP-HPLC analysis. The conditions noted are these: 0.5 h. In kind it is ADME, cell-free. Put shortly:
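Final mix of 25% human serum in RPMI, equilibrated at 37 °C for 15 min. Peptide added from a 1 mM water stock (100 μL into 1 mL total). Aliquots taken at 0, 0.5, 1, 5 and 24 h and quenched in methanol; serum proteins pelleted. Supernatant analysed by RP-HPLC (12–100% IPA/water, 214 nm); peaks integrated, with fragments identified by MALDI-TOF.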

In series [17] the test system is MDA-MB-435. Description: Binding affinity to human MDA-MB-435 cells by CyQuant GR fluorescent dye-based assay. The format is functional, cell-based.
In series [18] the test system is Liver. The series can be described thus: Proteolytic stability in CD1 mouse liver homogenate after 15 mins by RP-HPLC analysis. In kind it is ADME, tissue-based. The conditions noted are these: tissue homogenate, 0.25 h. Put shortly: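 Liver homogenate from male CD-1 mice, made in ice-cold HEPES pH 7.4 and centrifuged; supernatant adjusted to 14.7 mg/mL protein. Peptide added from a 1 mM stock in 5% ACN/water (100 μL) to 200 μL homogenate plus 700 μL RPMI, pH 7.4 (2.94 mg protein). Incubated at 37 °C with shaking, sampled at intervals, and analysed by RP-HPLC.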

Results on 6 compounds are retold here after ChEMBL document CHEMBL1914448, “Proteolytically stable cancer targeting peptides with high affinity for breast cancer cells” (J Med Chem, 2011).

pKd: −log10 of the molar value. Active and inactive are the calls of the source. Peptide text beside a SMILES is read from it.

Consider H-WEEAAYQRFL-OH, for which the Drug uptake stood at 60% in the series on MCF7 [1], 33% in the series on MDA-MB-231 [2] and 14% in the series with MDA-MB-435 [3].
On to `CCCC[C@H](NC(=O)C[C@H](N)C(=O)NCc1cccc2ccccc12)C(=O)N[C@@H](CCC(=O)O)C(=O)N[C@@H](CC(=O)N[C@@H](C)C(=O)N[C@@H](Cc1ccc(O)cc1)C(=O)N[C@@H](CCC(N)=O)C(=O)N[C@@H](CC(=O)N[C@@H](Cc1ccccc1)C(=O)N[C@@H](CC(C)C)C(=O)O)C(=O)NCCCCN)C(=O)NC`, for which the Stability entry with Liver [4] and with Serum [9] was “Stable” in each case. In addition, the “fold change (FC)” value in the series on MCF7 [5], in the series with MDA-MB-435 [6] and in the series with MDA-MB-231 [13] was 3 throughout. Moreover, the Drug uptake in the series with MCF-10A is 50%; in the series with MDA-MB-435 [8] it was “Active”; in the series with HUVEC [10], 30%; in the series on HUVEC [11] it was “Not Active”; in the series with MDA-MB-435 [12], “Active”. Moreover, in series [7], the viability is > 98%. The outcome in the series listed under Homo sapiens was Active.
`CCCC[C@@H](NC(=O)[C@@H](N)Cc1c[nH]c2ccccc12)C(=O)N[C@@H](CCC(=O)O)C(=O)N[C@@H](C)C(=O)N[C@@H](C)C(=O)N[C@@H](Cc1ccc(O)cc1)C(=O)N[C@@H](CCC(N)=O)C(=O)N[C@H](CCCNC(=N)N)C(=O)N[C@@H](Cc1ccccc1)C(=O)N[C@@H](CC(C)C)C(=O)O` (HELM PEPTIDE1{W.[CCCC[C@@H](N[*:1])C(=O)[*:2]].E.A.A.Y.Q.[dR].F.L}$$$$V2.0): the Stability entry in the series with Liver [4] and in the series on Serum [9] was “Stable” in each case. In addition, the Drug uptake with MCF7 [1] was 68%; in the series with MDA-MB-231 [2], 45%; in the series with MCF-10A, 36%; with MDA-MB-435 [3] it was 35%; with HUVEC [10], 12%; in the series on HUVEC [11] it was “Not Active”. Further, the Drug uptake result in the series on MDA-MB-435 [12] is reported as “Active”. Also, the “fold change (FC)” value with MCF7 [5], in the series with MDA-MB-435 [6] and in the series on MDA-MB-231 [13] was 3.5 in each case. For the same compound, the outcome in the series on MDA-MB-435 [14] was inactive. Further, the viability in [7] was > 98%. Besides, the outcome in the series listed under Homo sapiens was Active.
For the compound `COc1cccc2c1C(=O)c1c(O)c3c(c(O)c1C2=O)C[C@@](O)(C(=O)CO)C[C@@H]3O[C@H]1C[C@H](N)[C@H](O)[C@H](C)O1`, the “growth inhibition (GI)” value with MDA-MB-435 [15] is “Active”.
On to `CCCC[C@H](NC(=O)C[C@H](N)C(=O)NCc1cccc2ccccc12)C(=O)N[C@@H](CCC(=O)O)C(=O)N[C@@H](C)C(=O)N[C@@H](CC(=O)N[C@@H](Cc1ccc(O)cc1)C(=O)N[C@@H](CCC(N)=O)C(=O)N[C@@H](CC(=O)N[C@@H](Cc1ccccc1)C(=O)N[C@@H](CC(C)C)C(=O)O)C(=O)NCCCCN)C(=O)NC`, for which the Stability result in the series with Liver [4] and in the series with Serum [9] was “Stable” in each case. For the same compound, the “fold change (FC)” value in the series on MCF7 [5], with MDA-MB-435 [6] and in the series on MDA-MB-231 [13] was 3 in each case. Also, the Drug uptake in the series on MCF-10A is 55%; in the series on HUVEC [10] it was 35%. The viability in [7] was > 98%.
The term pKd denotes −log10 of the Kd, conventionally taken in molar units. The low end stands for a high Kd, the high end for a low Kd. For the compound `CCCC[C@H](NC(=O)[C@@H](N)Cc1c[nH]c2ccccc12)C(=O)N[C@@H](CCC(=O)O)C(=O)N[C@@H](C)C(=O)N[C@@H](C)C(=O)N[C@@H](Cc1ccc(O)cc1)C(=O)N[C@@H](CCC(N)=O)C(=O)N[C@@H](CCCNC(=N)N)C(=O)N[C@@H](Cc1ccccc1)C(=O)N[C@@H](CC(C)C)C(=O)O` (HELM PEPTIDE1{W.[Nle].E.A.A.Y.Q.R.F.L}$$$$V2.0), the Drug uptake in the series on MCF7 [1] is recorded as 22%; with MDA-MB-231 [2], 16%; in the series with MDA-MB-435 [3] it was 10%. Also, the Stability entry in the series on Serum [16] and with Liver [18] was “Unstable” in each case. The pKd in the series on MDA-MB-435 [17] was 4.38.
